According to PMC11451551 (Science Advances, 2024):
pEC50: −log10 of the molar value.

How the values were obtained:
[1] = tested on: anesthetized beagle dogs; assay: in vivo; format: in vivo, dog; conditions: for effect on cardiovascular parameters / effect on platelets: iv bolus
[2] = in vivo; format: in vivo, dog; conditions: male, beagle, dog, in vivo, 0.3 mg/kg
[3] = tested on: digitonin-permeabilized Molt-4 cells; assay: Permeabilized cell JC-1 assay; format: cell-based, human
In short: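 Molt-4 cells were washed into DTEB buffer (trehalose, KCl, EDTA/EGTA, 0.1% BSA, succinate, 10 mM Hepes-KOH pH 7.5) containing 2 μM JC-1, 0.01% digitonin, 10 mM β-mercaptoethanol and oligomycin (20 μg/ml). After 10 min at room temperature they were diluted with an equal volume of buffer and test compound was added. DMSO was the negative control; FCCP 10 μM final defined 100% depolarization. Fluorescence at 590 nm was read every 10 min, 37°C, 1–3 h. EC50 from % depolarization.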

[4] = tested on: Molt-4 cells; assay: Cell viability assay; format: cell-based, human
In short: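 Molt-4 or RS4;11 leukaemia cells were plated at 50,000 per well in medium with 10% human serum. They were exposed 48 h to a threefold dilution series of test compound, 5 to 0.020 μM, each concentration in duplicate on at least three occasions. Viable cells were read by CellTiter-Glo luminescence, and EC50 was taken from a sigmoidal fit.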

[5] = tested on: circulating platelets in SCID/bg mice; assay: Assessment of platelet levels in mice; format: in vivo, mouse; conditions: single dose: 9 0.1 mg/kg iv, 10 0.6 mg/kg iv, navitoclax 50 mg/kg oral
In short: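 Female SCID/bg mice were randomised (15 per group) and given one dose of vehicle or test compound, intravenously or by oral gavage. At 6, 72 and 168 h, five mice per group were bled from the retro-orbital plexus under sevoflurane into heparinised vials and then euthanised without recovery. Platelets were counted on an automated haematology analyser; results are group means with SEM.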

[6] = tested on: H1650 tumors; assay: H1650 xenograft efficacy in SCID/bg mice; format: in vivo, mouse
In short: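 H1650 or PC-9 NSCLC cells (RPMI 1640, 10% heat-inactivated FBS, ≤5 passages, mycoplasma-free) were injected subcutaneously at 5×10^6 cells into the right flank of 8-week-old female SCID/bg mice (~22 g). Docetaxel was given 7.5 mg/kg iv QDx1 and conjugates intraperitoneally. In the single-dose study (H1650 only), tumours were ~200 mm³ and treatment began on day 9, QDx1. In the other study, treatment began on day 10, Q7D×2. Volumes are means of eight tumours.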

Row | SMILES | Permeabilized Molt-4 EC50 [3] | effect on platelets at 6 hours [5] | effect on cardiovascular parameters [1] | effect on platelets [1] | also measured
1 | Cc1c(-c2ccc(N3CCc4cccc(C(=O)Nc5nc6ccccc6s5)c4C3)nc2C(=O)O)cnn1CC12CC3(C)CC(C)(C1)CC(OCCNCC[C@H](O)CO)(C3)C2 [compound 11] | – | – | – | – | effect on cardiovascular function ([1]; 0.3 mg/kg per minute): cardiovascular collapse in both animals; effect on cardiovascular function ([1]; 0.01 and 0.1 mg/kg per minute): no impact on blood pressure or other indices of cardiovascular function; plasma concentration without impact on cardiovascular function ([1]; infusion 0.01 and 0.1 mg/kg per minute): ≤ 0.447 µg/mL; estimated cardiovascular TI (dog tolerated plasma level vs free 11 in monkeys) ([1]; male, beagle, dog, in vivo): > 65 fold; Cmax [2]: 1.02 µg/mL
2 | CNCCOC12CC3(C)CC(C)(CC(Cn4ncc(-c5ccc(N6CCc7cccc(C(=O)Nc8nc9ccccc9s8)c7C6)nc5C(=O)O)c4C)(C3)C1)C2 [compound 9] | subnanomolar | severe thrombocytopenia | marked changes in cardiovascular parameters | expected thrombocytopenia | pEC50 ([4]; read-out: Molt-4 cell EC50, 10% human serum, 48 h): 8.10
3 | Cc1c(-c2ccc(N3CCc4cccc(C(=O)Nc5nc6ccccc6s5)c4C3)nc2C(=O)O)cnn1CC12CC3(C)CC(C)(C1)CC(OCCNCCS(=O)(=O)O)(C3)C2 [compound 10] | subnanomolar | no significant reduction of platelet number | only minimal to moderate effects on cardiovascular parameters | no decrease in platelets | loss of Molt-4 activity relative to 9 [4]: over 30 fold
4 | CC(=O)O[C@@]12CO[C@@H]1C[C@H](O)[C@@]1(C)C(=O)[C@H](O)C3=C(C)[C@@H](OC(=O)[C@H](O)[C@@H](NC(=O)OC(C)(C)C)c4ccccc4)C[C@@](O)([C@@H](OC(=O)c4ccccc4)[C@H]21)C3(C)C [docetaxel] | – | – | – | – | tumor growth inhibition (TGI) ([6]; 7.5 mg/kg iv QDx1, alone (single-dose ADC study)): 81%; time by which all tumors were relapsed ([6]; single agent): ≤ 46 days
5 | CC1(C)CCC(c2ccc(Cl)cc2)=C(CN2CCN(c3ccc(C(=O)NS(=O)(=O)c4ccc(N[C@H](CCN5CCOCC5)CSc5ccccc5)c(S(=O)(=O)C(F)(F)F)c4)cc3)CC2)C1 [navitoclax, reference compound] | – | severe thrombocytopenia | – | – | –
